The source made the active and inactive calls. The calls are words filed in the database; no cut-off is given here.
Key:
[1] = Cytotoxicity in human multiple myeloma cells assessed as early apoptotic cells at 200 uM after 24 hrs by annexin V/propidium iodide staining based flow cytometry (reference value: 0.1%); type: functional, Multiple myeloma cell
[2] = Cytotoxicity in human B-CLL assessed as late apoptotic/necrotic cells at 200 uM after 24 hrs by annexin V/propidium iodide staining based flow cytometry (reference value: 10 to 14.7%); type: functional
MCF7 [3] = experiment: Increase in CDKN1C mRNA level in human MCF7 cells at 50 uM after 12 hrs by TLDA; type: functional, cell-based
Summary of the method: (§1)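 SKBR3 and MCF7 cells seeded at 2 × 10⁵ per well, treated 12 h with 50 µM compound (DMSO stock); total RNA extracted, cDNA made with random hexamers, gene expression profiled by TaqMan low-density arrays (qPCR, duplicate per gene). Normalised to RPLP0; fold change versus DMSO vehicle-treated cells, calculated as 2^-ΔΔCT.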

[4] = Cytotoxicity in human B-CLL assessed as viable cells at 100 uM after 24 hrs by annexin V/propidium iodide staining based flow cytometry (reference value: 65.8 to 78%); type: functional; settings: read-out: Activity
SK-BR-3 [5] = experiment: Decrease in CDC25 mRNA level in human SKBR3 cells at 50 uM after 12 hrs by TLDA; type: functional, cell-based
Summary of the method: (§2)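 SKBR3 or MCF7 cells, 2×10⁵/well, treated with 50 µM for 12 h. Total RNA was column-purified and reverse-transcribed with random hexamers, then assayed on TaqMan low-density arrays. Expression was normalised to RPLP0, with fold change versus DMSO-vehicle cells calculated as 2^-ΔΔCT. Q-PCR run in duplicate per gene.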

SK-BR-3 [6] = experiment: Cell cycle arrest in human SKBR3 cells by accumulation of cells at G1 phase at 200 uM after 48 hrs by propidium iodide-staining based flow cytometry (reference value: 54%); type: functional
[7] = Cytotoxicity in human multiple myeloma cells assessed as viable cells at 200 uM after 24 hrs by annexin V/propidium iodide staining based flow cytometry (reference value: 48.2%); type: functional; settings: Multiple myeloma cell, read-out: Activity
SK-BR-3 [8] = experiment: Cell cycle arrest in human SKBR3 cells by accumulation of cells at G2/M phase at 50 uM after 48 hrs by propidium iodide-staining based flow cytometry (reference value: 16%); type: functional
BT-474 = experiment: Cytotoxicity against human BT474 cells after 72 hrs by colorimetric assay; type: functional, cell-based; settings: Homo sapiens, BT-474, 72 h; read-out: IC50
Summary of the method: (§3)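 Cells grown in McCoy's medium (adherent lines) or RPMI-1640 (U266), each with 10% FBS, L-glutamine and antibiotics, at 37 °C in 5% CO₂. Compound dissolved as a 100 mM DMSO stock, final DMSO ≤0.4%. Cells were exposed for 72 h across a 10^-2 to 400 µM range. Viability was read by CellTiter 96 Aqueous (2–4 h incubation, absorbance 490 nm). Triplicate wells; IC50 from curve fitting.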

MCF7 [9] = experiment: Decrease in ID1 mRNA level in human MCF7 cells at 50 uM after 12 hrs by TLDA; type: functional, cell-based; summary of the method: as §2
[10] = Cytotoxicity in human B-CLL assessed as late apoptotic/necrotic cells at 100 uM after 24 hrs by annexin V/propidium iodide staining based flow cytometry (reference value: 10 to 14.7%); type: functional
[11] = Cytotoxicity in human multiple myeloma cells assessed as viable cells at 50 uM after 24 hrs by annexin V/propidium iodide staining based flow cytometry (reference value: 48.2%); type: functional; settings: Multiple myeloma cell, read-out: Activity
A549 [12] = experiment: Cytotoxicity against human A549 cells after 72 hrs by colorimetric assay in presence of pan-caspase inhibitor zVAD-fmk; type: functional, cell-based
[13] = Cytotoxicity in human B-CLL assessed as early apoptotic cells at 100 uM after 24 hrs by annexin V/propidium iodide staining based flow cytometry (reference value: 3.6 to 20.2%); type: functional
[14] = Cytotoxicity in human multiple myeloma cells assessed as early apoptotic cells at 100 uM after 24 hrs by annexin V/propidium iodide staining based flow cytometry (reference value: 0.1%); type: functional, Multiple myeloma cell
[15] = Cytotoxicity in human multiple myeloma cells assessed as late apoptotic/necrotic cells at 50 uM after 24 hrs by annexin V/propidium iodide staining based flow cytometry (reference value: 9.1%); type: functional, Multiple myeloma cell
[16] = Cytotoxicity in human multiple myeloma cells assessed as late apoptotic/necrotic cells at 100 uM after 24 hrs by annexin V/propidium iodide staining based flow cytometry (reference value: 9.1%); type: functional, Multiple myeloma cell
Jurkat = experiment: Cytotoxicity against human Jurkat cells after 72 hrs by colorimetric assay; type: functional, cell-based; settings: Homo sapiens, Jurkat, 72 h; read-out: IC50
[17] = Cytotoxicity in human multiple myeloma cells assessed as viable cells at 100 uM after 24 hrs by annexin V/propidium iodide staining based flow cytometry (reference value: 48.2%); type: functional; settings: Multiple myeloma cell, read-out: Activity
[18] = molecular target: Glucoamylase (Aspergillus niger) (UniProt P69328); experiment: Inhibition of amyloglucosidase from Aspergillus niger at 1 mM at pH 5
Glucoamylase (Aspergillus niger), sequence (P69328 whole entry): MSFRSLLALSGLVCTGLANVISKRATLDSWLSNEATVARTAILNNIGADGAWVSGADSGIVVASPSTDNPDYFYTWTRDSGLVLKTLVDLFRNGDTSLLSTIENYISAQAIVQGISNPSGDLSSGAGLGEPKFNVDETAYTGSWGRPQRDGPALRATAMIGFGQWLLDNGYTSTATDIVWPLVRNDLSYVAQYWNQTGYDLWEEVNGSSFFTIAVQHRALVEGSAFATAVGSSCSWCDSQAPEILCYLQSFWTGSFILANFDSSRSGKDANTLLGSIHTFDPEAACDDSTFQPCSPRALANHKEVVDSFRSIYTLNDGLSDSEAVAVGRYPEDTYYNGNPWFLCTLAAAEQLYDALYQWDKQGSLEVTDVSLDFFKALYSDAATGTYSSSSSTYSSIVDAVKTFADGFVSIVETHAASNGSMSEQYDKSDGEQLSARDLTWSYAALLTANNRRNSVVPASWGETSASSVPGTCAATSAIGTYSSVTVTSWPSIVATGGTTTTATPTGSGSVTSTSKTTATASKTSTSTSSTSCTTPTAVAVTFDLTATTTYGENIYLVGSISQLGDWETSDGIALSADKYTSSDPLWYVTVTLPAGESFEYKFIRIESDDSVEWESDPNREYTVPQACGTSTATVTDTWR
Summary of the method: (§4)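 Glycosidase panel of commercial enzymes assayed at each enzyme's optimal pH with compound at 1 mM; percentage inhibition of enzyme activity calculated.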

SK-BR-3 [19] = experiment: Cytotoxicity against human SKBR3 cells after 72 hrs by colorimetric assay; type: functional, cell-based; settings: Homo sapiens, SK-BR-3, 72 h; read-out: IC50; summary of the method: as §3
Prunus dulcis = experiment: Inhibition of beta-glucosidase from almond at 1 mM at pH 5; summary of the method: as §4
MCF7 [20] = experiment: Decrease in CDC25 mRNA level in human MCF7 cells at 50 uM after 12 hrs by TLDA; type: functional, cell-based; summary of the method: as §2
SK-BR-3 [21] = experiment: Decrease in ID1 mRNA level in human SKBR3 cells at 50 uM after 12 hrs by TLDA; type: functional, cell-based; summary of the method: as §1
U-266 = experiment: Cytotoxicity against human U266 cells after 72 hrs by colorimetric assay; type: functional, cell-based; settings: Homo sapiens, U-266, 72 h; read-out: IC50; summary of the method: as §3
SK-BR-3 [22] = experiment: Cell cycle arrest in human SKBR3 cells by accumulation of cells at G1 phase at 100 uM after 48 hrs by propidium iodide-staining based flow cytometry (reference value: 54%); type: functional
MCF7 [23] = experiment: Decrease in hTERT mRNA level in human MCF7 cells at 50 uM after 12 hrs by TLDA; type: functional, cell-based; summary of the method: as §1
[24] = Cytotoxicity in human B-CLL assessed as early apoptotic cells at 200 uM after 24 hrs by annexin V/propidium iodide staining based flow cytometry (reference value: 3.6 to 20.2%); type: functional
A549 [25] = experiment: Cytotoxicity against human A549 cells after 72 hrs by colorimetric assay in presence of antioxidant N-acetyl-cysteine; type: functional, cell-based
A549 [26] = experiment: Cytotoxicity against human A549 cells after 72 hrs by colorimetric assay; type: functional, cell-based; settings: Homo sapiens, A549, 72 h; read-out: IC50; summary of the method: as §3
[27] = Inhibition of alpha-mannosidase from jack bean at pH 5; set-up: species or system Canavalia ensiformis
[28] = Cytotoxicity in human multiple myeloma cells assessed as late apoptotic/necrotic cells at 200 uM after 24 hrs by annexin V/propidium iodide staining based flow cytometry (reference value: 9.1%); type: functional, Multiple myeloma cell
Oryza sativa = experiment: Inhibition of alpha-glucosidase from rice at 1 mM at pH 4; summary of the method: as §4
SK-BR-3 [29] = experiment: Cell cycle arrest in human SKBR3 cells by accumulation of cells at G1 phase at 50 uM after 48 hrs by propidium iodide-staining based flow cytometry (reference value: 54%); type: functional

Question: With `OC[C@H](NC[C@H]1NC[C@H](O)[C@@H]1O)c1ccc(-c2ccc(C(F)(F)F)cc2)cc1` as the compound, how does the Activity [1] read?
Answer: 0.3%

Question: What about the Activity [2] of the same compound?
Answer: 55.6%

Question: And the Activity (MCF7 [3])?
Answer: Active

Question: What about the viability at 100 µM [4] of the same compound?
Answer: 5.1%

Question: And the Activity (SK-BR-3 [5])?
Answer: Active

Question: What about the Activity (SK-BR-3 [6]) of the same compound?
Answer: 42%

Question: What about the viability at 200 µM [7] of the same compound?
Answer: 3%

Question: What about the Activity (SK-BR-3 [8]) of the same compound?
Answer: 13%

Question: And the IC50 (BT-474)?
Answer: 93 µM

Question: What about the Activity (MCF7 [9]) of the same compound?
Answer: Active

Question: And the Activity [10]?
Answer: 11.1%

Question: And the viability at 50 µM [11]?
Answer: 42.8%

Question: What about the Activity (A549 [12]) of the same compound?
Answer: Active

Question: What about the Activity [13] of the same compound?
Answer: 2.7%

Question: And the Activity [14]?
Answer: 2.6%

Question: And the Activity [15]?
Answer: 37.9%

Question: And the Activity [16]?
Answer: 52.6%

Question: What about the IC50 (Jurkat) of the same compound?
Answer: 75 µM

Question: What about the viability at 100 µM [17] of the same compound?
Answer: 27.6%

Question: And the inhibition [18]?
Answer: < 10%

Question: What about the IC50 (SK-BR-3 [19]) of the same compound?
Answer: 48 µM

Question: What about the inhibition (Prunus dulcis) of the same compound?
Answer: 50%

Question: What about the Activity (MCF7 [20]) of the same compound?
Answer: Active

Question: What about the Activity (SK-BR-3 [21]) of the same compound?
Answer: Active

Question: And the IC50 (U-266)?
Answer: 50 µM

Question: And the Activity (SK-BR-3 [22])?
Answer: 48%

Question: And the Activity (MCF7 [23])?
Answer: Active

Question: What about the Activity [24] of the same compound?
Answer: 1%

Question: What about the Activity (A549 [25]) of the same compound?
Answer: Active

Question: And the IC50 (A549 [26])?
Answer: 152 µM

Question: What about the IC50 [27] of the same compound?
Answer: 5 µM

Question: And the Ki [27]?
Answer: 2.7 µM

Question: What about the Activity [28] of the same compound?
Answer: 75.4%

Question: What about the inhibition (Oryza sativa) of the same compound?
Answer: < 10%

Question: What about the Activity (SK-BR-3 [29]) of the same compound?
Answer: 57%
